In ChEMBL document CHEMBL1221396, “Resveratrol oligomers from Vatica albiramis” (J Nat Prod, 2010):
The source made the active and inactive calls. No cut-off for these calls is given here.

Assays:
HFF [1] = assay: Antiinflammatory activity in human foreskin fibroblast assessed as inhibition of IL-1-beta-induced MMP1 production at 1 uM treated for 24 hrs before IL1-beta challenge measured after 24 hrs by Western blot analysis; assay type: functional, cell-based
How it was run: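 Fibroblasts were grown in DMEM with 10% FBS at 37 °C under 5% CO2, seeded at 2 × 10⁵ cells/mL, grown to confluence, and treated for 24 h. Secreted MMP-1 was measured by western blot. Blots were blocked in TBS with 5% skim milk and 0.05% Tween-20 for 1 h at room temperature, incubated with primary antibody overnight at 4 °C, then with HRP secondary antibody for 1 h at room temperature.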

HFF [2] = assay: Cytotoxicity against human foreskin fibroblast at 1 uM; assay type: cell-based

SMILES | inhibition (HFF [1]) | Activity (HFF [2])
Oc1ccc([C@@H]2c3c(O)cc(O)cc3[C@@H]3c4c(cc(O)cc4[C@H]2[C@@H]2c4cc(O)cc5c4[C@@H](c4cc(O)cc(O)c4[C@H]2c2ccc(O)cc2)[C@H](c2ccc(O)cc2)O5)O[C@H]3c2ccc(O)cc2)cc1 | Active | Non-toxic
OC[C@H]1O[C@@H](Oc2cc(O)cc([C@@H]3c4c(/C=C/c5ccc(O)cc5)cc(O[C@@H]5O[C@H](CO)[C@@H](O)[C@H](O)[C@H]5O)cc4O[C@H]3c3ccc(O)cc3)c2)[C@H](O)[C@@H](O)[C@@H]1O | inactive | –
Oc1ccc(/C=C/c2cc(O)cc3c2[C@@H](c2cc(O)cc(O)c2)[C@H](c2ccc(O)cc2)O3)cc1 | inactive | –
Oc1ccc(/C=C\c2cc(O)cc3c2[C@@H](c2cc(O)cc(O)c2)[C@H](c2ccc(O)cc2)O3)cc1 | inactive | –
Oc1ccc([C@H]2c3c(O)cc(O)cc3[C@@H]3c4c(cc(O)cc4[C@H]2O)O[C@H]3c2ccc(O)cc2)cc1 | inactive | –
Oc1ccc([C@H]2c3c(O)cc4c(c3[C@@H]3[C@@H](c5ccc(O)cc5)c5c(O)cc6c(c5[C@H]23)[C@@H](c2cc(O)cc(O)c2)[C@H](c2ccc(O)cc2)O6)[C@@H](c2cc(O)cc(O)c2)[C@H](c2ccc(O)cc2)O4)cc1 [STENOPHYLLOL C] | Active | Non-toxic
OC[C@H]1O[C@@H](Oc2cc3c4c(c2)[C@@H]([C@@H]2c5cc(O)cc6c5[C@@H](c5cc(O)cc(O)c5[C@H]2c2ccc(O)cc2)[C@H](c2ccc(O)cc2)O6)[C@H](c2ccc(O)cc2)c2c(O)cc(O)cc2[C@H]4[C@H](c2ccc(O)cc2)O3)[C@H](O)[C@@H](O)[C@@H]1O [VATALBINOSIDE A] | Active | Non-toxic
Oc1ccc([C@@H]2c3c(O)cc(O)cc3[C@@H]3c4c(cc(O)cc4[C@H]2[C@@H]2c4cc(O)c([C@@H](c5ccc(O)cc5)[C@@H]5c6c(c(O)cc7c6[C@@H](c6cc(O)cc(O)c6)[C@H](c6ccc(O)cc6)O7)[C@H](c6cc(O)cc7c6[C@H](c6cc(O)cc(O)c6)[C@@H](c6ccc(O)cc6)O7)[C@H]5c5ccc(O)cc5)c5c4[C@@H](c4cc(O)cc(O)c4[C@H]2c2ccc(O)cc2)[C@H](c2ccc(O)cc2)O5)O[C@H]3c2ccc(O)cc2)cc1 [VATERIAPHENOL A] | Active | Non-toxic
Oc1ccc([C@@H]2c3c(O)cc4c(c3[C@@H]3c5c(O)cc6c(c5[C@H]2[C@H]3c2ccc(O)cc2)[C@@H](c2cc(O)cc(O)c2)[C@H](c2ccc(O)cc2)O6)[C@@H](c2cc(O)cc(O)c2)[C@H](c2ccc(O)cc2)O4)cc1 [VATICANOL C] | Active | Non-toxic
Oc1ccc([C@@H]2c3c(O)cc(O)cc3[C@@H]3c4c(cc(O)c5c4[C@@H]2[C@H](c2ccc(O)cc2)[C@H]5c2cc(O)cc4c2[C@@H](c2cc(O)cc(O)c2)[C@H](c2ccc(O)cc2)O4)O[C@H]3c2ccc(O)cc2)cc1 [Vaticanol B] | Active | Non-toxic
